Data taken from ChEMBL document CHEMBL5696442, “Discovery of type II inhibitors of TGFβ-activated kinase 1 (TAK1) and mitogen-activated protein kinase kinase kinase kinase 2 (MAP4K2)” (J Med Chem, 2015).
pIC50: −log10 of the molar value. The source made the active and inactive calls. No cut-off for these calls is given here.

How the values were obtained:
[1] = target: T1, Ephrin type-B receptor 2 (Homo sapiens) (UniProt P29323); test: Inhibition of EphB2 ACT labeling site in human A-375 cells at 0.05 uM by KiNativ Profiling analysis relative to control; format: cell-based
T1 sequence (whole entry): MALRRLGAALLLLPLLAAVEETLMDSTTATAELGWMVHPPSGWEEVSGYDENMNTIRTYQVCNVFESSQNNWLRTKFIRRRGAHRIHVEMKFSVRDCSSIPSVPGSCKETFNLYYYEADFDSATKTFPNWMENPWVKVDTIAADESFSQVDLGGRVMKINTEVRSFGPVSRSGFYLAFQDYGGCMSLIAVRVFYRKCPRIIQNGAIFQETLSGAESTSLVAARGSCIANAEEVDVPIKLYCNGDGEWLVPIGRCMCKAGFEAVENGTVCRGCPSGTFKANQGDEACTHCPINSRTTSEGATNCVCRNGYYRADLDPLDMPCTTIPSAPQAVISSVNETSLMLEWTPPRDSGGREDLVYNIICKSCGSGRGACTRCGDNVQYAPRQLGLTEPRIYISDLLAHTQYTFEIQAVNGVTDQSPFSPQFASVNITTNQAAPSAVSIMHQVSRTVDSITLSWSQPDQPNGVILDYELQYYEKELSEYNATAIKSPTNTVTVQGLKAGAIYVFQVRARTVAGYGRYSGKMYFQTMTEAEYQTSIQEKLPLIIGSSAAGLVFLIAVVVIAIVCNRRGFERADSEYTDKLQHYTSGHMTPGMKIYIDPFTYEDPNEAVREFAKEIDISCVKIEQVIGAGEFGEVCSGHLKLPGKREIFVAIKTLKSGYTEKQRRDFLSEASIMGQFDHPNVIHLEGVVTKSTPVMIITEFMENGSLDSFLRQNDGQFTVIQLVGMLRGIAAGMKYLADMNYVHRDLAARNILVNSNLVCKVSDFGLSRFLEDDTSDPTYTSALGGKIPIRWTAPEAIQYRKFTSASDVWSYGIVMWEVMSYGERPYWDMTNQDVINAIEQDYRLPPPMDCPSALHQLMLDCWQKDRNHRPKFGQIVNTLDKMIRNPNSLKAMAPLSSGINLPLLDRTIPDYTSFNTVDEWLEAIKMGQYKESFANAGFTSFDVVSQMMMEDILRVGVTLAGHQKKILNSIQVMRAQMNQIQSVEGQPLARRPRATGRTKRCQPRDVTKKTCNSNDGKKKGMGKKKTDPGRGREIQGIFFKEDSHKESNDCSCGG

[2] = target: Mitogen-activated protein kinase 8 (Homo sapiens, UniProt P45983); test: Inhibition of JNK1 (unknown origin) Lys2 labeling site by KiNativ Profiling analysis
Chain of Mitogen-activated protein kinase 8 (P45983 whole entry): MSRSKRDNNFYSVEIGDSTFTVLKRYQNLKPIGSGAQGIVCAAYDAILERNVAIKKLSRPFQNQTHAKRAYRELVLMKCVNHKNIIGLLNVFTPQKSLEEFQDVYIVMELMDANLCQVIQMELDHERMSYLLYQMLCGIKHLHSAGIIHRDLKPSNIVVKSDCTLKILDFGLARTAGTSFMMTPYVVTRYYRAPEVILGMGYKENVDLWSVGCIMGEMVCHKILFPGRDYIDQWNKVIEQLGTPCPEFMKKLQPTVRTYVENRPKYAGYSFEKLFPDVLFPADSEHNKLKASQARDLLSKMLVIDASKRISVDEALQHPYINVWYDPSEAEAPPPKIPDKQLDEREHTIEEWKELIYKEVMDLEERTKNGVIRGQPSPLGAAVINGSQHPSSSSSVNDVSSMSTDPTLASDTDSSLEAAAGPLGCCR

[3] = system: GEN2.2; test: Inhibition of CL097 induced JNK1/2 phosphorylation level in human GEN2.2 cells at 1 uM preincubated with compound for 1 hr followed by CL097 stimulation and measured after 30 mins by Western blot analysis; format: functional, cell-based
In short: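 Gen2.2 cells were pretreated with compound at 1 μM for 1 h, then stimulated with CL097 for 30 min. Lysates were analysed by Western blot for phosphorylation of p105, p38 and JNK1/2.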

[4] = target: Casein kinase I isoform delta (Homo sapiens) (UniProt P48730); test: Inhibition of CK1delta Lys2 labeling site in human A-375 cells at 0.05 uM by KiNativ Profiling analysis relative to control; format: cell-based
Chain of Casein kinase I isoform delta (Homo sapiens) (P48730 whole entry, looked up, canonical isoform): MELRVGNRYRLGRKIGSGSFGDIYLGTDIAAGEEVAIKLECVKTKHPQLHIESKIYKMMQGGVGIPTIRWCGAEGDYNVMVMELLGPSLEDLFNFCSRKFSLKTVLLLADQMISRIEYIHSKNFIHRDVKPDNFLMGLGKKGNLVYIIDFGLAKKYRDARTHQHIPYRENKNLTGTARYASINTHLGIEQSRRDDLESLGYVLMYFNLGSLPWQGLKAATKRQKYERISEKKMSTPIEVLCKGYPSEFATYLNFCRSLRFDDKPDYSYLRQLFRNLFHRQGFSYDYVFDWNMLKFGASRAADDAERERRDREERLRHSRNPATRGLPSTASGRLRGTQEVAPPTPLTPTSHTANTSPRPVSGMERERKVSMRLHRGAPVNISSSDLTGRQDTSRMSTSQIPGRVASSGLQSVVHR

[5] = target: Focal adhesion kinase 1 (Homo sapiens) (UniProt Q05397); test: Inhibition of FAK Lys1 labeling site in human A-375 cells at 0.5 uM by KiNativ Profiling analysis relative to control; format: cell-based
Chain of Focal adhesion kinase 1 (Homo sapiens) (Q05397 2-1052 limits assumed): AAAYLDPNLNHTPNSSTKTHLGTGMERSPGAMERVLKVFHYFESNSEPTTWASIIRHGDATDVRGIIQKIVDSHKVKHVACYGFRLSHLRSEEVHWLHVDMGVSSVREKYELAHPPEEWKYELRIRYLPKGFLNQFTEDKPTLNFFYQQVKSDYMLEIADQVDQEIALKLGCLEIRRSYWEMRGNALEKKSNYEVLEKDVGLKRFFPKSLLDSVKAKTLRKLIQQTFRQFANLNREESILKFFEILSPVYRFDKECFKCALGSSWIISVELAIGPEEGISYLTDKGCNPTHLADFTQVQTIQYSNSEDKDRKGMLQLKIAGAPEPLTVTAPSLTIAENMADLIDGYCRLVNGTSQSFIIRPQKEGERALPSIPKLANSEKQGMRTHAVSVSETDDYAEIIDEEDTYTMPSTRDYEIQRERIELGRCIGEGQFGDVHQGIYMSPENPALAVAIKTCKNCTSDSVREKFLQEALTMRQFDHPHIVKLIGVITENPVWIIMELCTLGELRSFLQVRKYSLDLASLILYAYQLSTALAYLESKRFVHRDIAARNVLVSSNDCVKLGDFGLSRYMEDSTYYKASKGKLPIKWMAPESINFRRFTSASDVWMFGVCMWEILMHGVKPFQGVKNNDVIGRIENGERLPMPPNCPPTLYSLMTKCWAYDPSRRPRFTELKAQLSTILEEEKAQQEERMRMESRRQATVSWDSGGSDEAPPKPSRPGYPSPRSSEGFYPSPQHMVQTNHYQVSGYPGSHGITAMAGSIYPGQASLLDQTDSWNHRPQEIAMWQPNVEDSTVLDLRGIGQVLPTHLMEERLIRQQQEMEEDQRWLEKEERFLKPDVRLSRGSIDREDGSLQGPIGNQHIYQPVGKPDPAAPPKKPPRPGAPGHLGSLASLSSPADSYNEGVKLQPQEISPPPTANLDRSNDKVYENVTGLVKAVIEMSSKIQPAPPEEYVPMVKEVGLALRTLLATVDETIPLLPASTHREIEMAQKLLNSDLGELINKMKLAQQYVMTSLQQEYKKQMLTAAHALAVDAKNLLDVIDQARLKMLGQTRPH
In short: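 Live A375 melanoma cells were treated with compound at 5 or 0.5 μM, then lysed. Lysates were labeled with a lysine-reactive ATP or ADP-biotin probe. Read-out was the compound's protection of kinase labeling sites from probe labeling (KiNativ).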

[6] = target: T2, Ephrin type-B receptor 4 (Homo sapiens) (UniProt P54760); test: Inhibition of EphB4 ACT labeling site in human A-375 cells at 0.05 uM by KiNativ Profiling analysis relative to control; format: cell-based
T2 sequence (whole entry): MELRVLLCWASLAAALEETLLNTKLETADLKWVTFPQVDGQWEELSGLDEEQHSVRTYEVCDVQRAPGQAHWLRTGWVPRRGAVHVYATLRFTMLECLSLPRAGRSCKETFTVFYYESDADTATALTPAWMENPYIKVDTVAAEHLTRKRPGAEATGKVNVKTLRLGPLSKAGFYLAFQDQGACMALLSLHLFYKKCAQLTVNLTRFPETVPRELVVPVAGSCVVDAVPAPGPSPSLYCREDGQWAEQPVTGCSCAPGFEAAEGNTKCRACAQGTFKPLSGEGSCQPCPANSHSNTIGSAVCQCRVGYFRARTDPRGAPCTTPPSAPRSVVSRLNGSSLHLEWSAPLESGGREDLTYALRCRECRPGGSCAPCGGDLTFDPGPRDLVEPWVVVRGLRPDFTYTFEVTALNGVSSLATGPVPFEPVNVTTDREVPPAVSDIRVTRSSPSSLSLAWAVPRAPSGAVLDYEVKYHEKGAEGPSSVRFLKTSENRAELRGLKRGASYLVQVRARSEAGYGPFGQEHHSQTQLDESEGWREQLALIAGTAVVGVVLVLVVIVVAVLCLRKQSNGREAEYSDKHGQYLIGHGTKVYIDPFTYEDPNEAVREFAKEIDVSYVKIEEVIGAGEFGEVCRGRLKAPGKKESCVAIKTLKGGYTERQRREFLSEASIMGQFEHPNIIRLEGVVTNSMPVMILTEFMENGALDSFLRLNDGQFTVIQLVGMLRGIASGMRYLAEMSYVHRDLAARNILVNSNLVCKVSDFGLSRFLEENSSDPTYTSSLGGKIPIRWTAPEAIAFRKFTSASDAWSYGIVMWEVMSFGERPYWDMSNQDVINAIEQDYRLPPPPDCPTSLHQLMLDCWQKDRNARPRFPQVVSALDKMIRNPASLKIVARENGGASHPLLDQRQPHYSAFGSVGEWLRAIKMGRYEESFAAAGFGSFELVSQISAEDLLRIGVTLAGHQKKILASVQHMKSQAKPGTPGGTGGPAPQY

[7] = target: Cyclin-dependent kinase 1 (Homo sapiens) (UniProt P06493); test: Inhibition of CDC2 Lys2 labeling site harbouring DLKPQNLLIDDKGTIK in human A-375 cells at 0.5 uM by KiNativ Profiling analysis relative to control; format: cell-based
Chain of Cyclin-dependent kinase 1 (Homo sapiens) (P06493 whole entry, looked up): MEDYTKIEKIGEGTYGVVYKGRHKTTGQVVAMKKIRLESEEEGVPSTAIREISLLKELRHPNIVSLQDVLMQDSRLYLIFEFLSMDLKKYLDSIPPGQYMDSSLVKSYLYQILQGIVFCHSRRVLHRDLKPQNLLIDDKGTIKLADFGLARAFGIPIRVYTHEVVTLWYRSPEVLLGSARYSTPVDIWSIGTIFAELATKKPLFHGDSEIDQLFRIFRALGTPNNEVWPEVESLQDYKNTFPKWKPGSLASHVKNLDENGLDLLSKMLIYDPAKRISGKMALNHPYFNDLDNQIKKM
In short: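 Live A375 melanoma cells were treated with compound at 5 or 0.5 μM. The cells were then lysed, and the lysates were labeled with a lysine-reactive ATP or ADP-biotin acyl probe (KiNativ). Inhibition is the compound's protection of each kinase labeling-site peptide from probe labeling, relative to untreated control.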

[8] = target: Serine/threonine-protein kinase 26 (Homo sapiens) (UniProt Q9P289); test: Inhibition of MST4 Lys2 labeling site in human A-375 cells at 0.5 uM by KiNativ Profiling analysis relative to control; format: cell-based
Chain of Serine/threonine-protein kinase 26 (Homo sapiens) (Q9P289 2-416 limits assumed): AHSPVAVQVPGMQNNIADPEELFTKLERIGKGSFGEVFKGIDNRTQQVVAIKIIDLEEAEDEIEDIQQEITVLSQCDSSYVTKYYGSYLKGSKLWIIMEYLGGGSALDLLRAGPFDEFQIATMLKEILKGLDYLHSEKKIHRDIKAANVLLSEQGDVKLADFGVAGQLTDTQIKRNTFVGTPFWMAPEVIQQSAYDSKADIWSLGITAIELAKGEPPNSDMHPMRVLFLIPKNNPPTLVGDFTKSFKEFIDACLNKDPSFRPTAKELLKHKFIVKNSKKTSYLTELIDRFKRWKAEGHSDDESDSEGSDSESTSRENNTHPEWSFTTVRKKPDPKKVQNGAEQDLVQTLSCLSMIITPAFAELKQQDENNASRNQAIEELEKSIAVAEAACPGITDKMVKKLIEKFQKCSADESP

[9] = target: Mitogen-activated protein kinase kinase kinase kinase 4 (Homo sapiens, UniProt O95819); test: Inhibition of ZC1/HGK Lys1 labeling site in human A-375 cells at 5 uM by KiNativ Profiling analysis relative to control; format: cell-based
Chain of Mitogen-activated protein kinase kinase kinase kinase 4 (O95819 2-1239 limits assumed): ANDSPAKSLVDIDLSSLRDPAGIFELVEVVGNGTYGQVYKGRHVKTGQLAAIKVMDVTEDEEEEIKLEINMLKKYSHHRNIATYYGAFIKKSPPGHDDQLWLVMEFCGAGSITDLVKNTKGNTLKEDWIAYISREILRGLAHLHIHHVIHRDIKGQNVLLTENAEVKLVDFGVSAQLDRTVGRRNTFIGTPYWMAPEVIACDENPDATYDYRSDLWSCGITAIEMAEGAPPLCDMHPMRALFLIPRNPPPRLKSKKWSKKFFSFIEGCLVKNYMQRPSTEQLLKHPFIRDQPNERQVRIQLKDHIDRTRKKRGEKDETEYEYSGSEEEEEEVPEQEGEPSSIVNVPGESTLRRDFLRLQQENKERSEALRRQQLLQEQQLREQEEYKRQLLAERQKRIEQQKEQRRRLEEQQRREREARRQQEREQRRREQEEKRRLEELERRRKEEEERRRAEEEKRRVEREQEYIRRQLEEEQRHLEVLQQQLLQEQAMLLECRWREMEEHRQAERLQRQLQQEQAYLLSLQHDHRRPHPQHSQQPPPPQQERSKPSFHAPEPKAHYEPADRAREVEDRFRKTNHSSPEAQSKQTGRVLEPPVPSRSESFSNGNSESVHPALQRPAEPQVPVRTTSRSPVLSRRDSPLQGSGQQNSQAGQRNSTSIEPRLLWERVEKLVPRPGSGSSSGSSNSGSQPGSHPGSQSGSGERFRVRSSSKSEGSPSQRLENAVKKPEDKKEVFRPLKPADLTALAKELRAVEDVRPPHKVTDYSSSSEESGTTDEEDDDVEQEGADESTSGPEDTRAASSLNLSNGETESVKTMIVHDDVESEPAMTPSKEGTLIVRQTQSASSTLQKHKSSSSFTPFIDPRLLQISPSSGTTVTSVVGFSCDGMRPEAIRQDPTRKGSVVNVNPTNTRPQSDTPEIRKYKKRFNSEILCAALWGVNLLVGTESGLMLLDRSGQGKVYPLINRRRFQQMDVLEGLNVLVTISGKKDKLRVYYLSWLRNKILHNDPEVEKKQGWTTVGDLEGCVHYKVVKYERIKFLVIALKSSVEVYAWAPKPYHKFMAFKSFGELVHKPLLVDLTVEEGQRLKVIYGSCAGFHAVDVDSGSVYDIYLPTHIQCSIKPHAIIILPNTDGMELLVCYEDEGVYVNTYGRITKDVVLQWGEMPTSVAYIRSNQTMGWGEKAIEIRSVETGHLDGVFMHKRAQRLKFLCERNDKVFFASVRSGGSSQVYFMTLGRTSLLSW

Structure (SMILES) | inhibition [1] [%] | pIC50 [2] | inhibition [3] | inhibition [4] [%] | inhibition [5] [%] | inhibition [6] [%] | inhibition [7] [%] | inhibition [8] [%] | inhibition [9] [%]
CCN1CCN(Cc2ccc(NC(=O)c3ccc(C)c(Oc4ccnc5[nH]ccc45)c3)cc2C(F)(F)F)CC1 | 5 | < 5.00 | Active | -0.7 | 9.3 | 3.4 | 13.7 | 12.5 | 86.4
CNc1cc(Oc2cc(C(=O)Nc3cc(-n4cnc(C)c4)cc(C(F)(F)F)c3)ccc2C)ncn1 |  |  | inactive |  |  |  |  |  | 
CCN1CCN(Cc2ccc(NC(=O)c3ccc(C)c(/C=C/c4cnc5[nH]ccc5c4OC)c3)cc2C(F)(F)F)CC1 | 36.9 | < 5.00 |  | -9.6 | -2 | 33.4 | 6.3 | 9.8 | > 88
